# SKN-1 block: blocks SKN-1 activity in C. elegans; C. elegans VP596 Pgst-4::GFP/RFP ratio, acrylamide-induced, 24 h; inhibition, % at 21.8 µM; hit rate 0.49% among 360,000;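 active = interference check ratio from 0.5 to 1.5 plus GFP to RFP signal ratio inhibition reaching or exceeding a fixed threshold, cut at about 30% in these data, passing the limit was not always enough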
# NR2E3 ag-1: agonists of human nuclear receptor NR2E3. Q9Y5X4. GST-NR2E3/biotin-RetCOR TR-FRET, 1536-well. inhibition of corepressor binding, % at 4.78 µM. hit rate 0.12% among 320,000. AID 2300;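 active = percent inhibition above the cutoff of mean plus 3 SD of all tested compounds, set per screening campaign, cut at about 20% in these data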;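 also: 0% = DMSO wells and 100% = biotin wells as full block of FRET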
#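 System: GST-NR2E3 and biotin-RetCOR proteins; probe or stimulus: 7 nM biotin-RetCOR; doses: compound at 4.8 µM, single dose; schedule: Compound–protein incubation for 5 h at 4 °C; detection: time-resolved FRET; read-out: percent inhibition; controls: biotin wells as high control, 0.6% DMSO wells as low control; format: 1536-well plates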
# NR2E3 ag-2: activates human NR2E3 receptor | inhibition of corepressor binding, % at 3.98 µM | CHO-S Gal4-NCOR/VP16-NR2E3 two-hybrid, luciferase | hit rate 0.35% among 360,000 | Q9Y5X4;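 active = inhibition above the mean of all tested compounds plus 3 SD, cut at about 70% in these data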;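 also: 0% = DMSO with NR2E3 transfected cells and 100% = cells lacking NR2E3 construct; higher means lower luciferase signal from less NR2E3 corepressor binding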
# PG9 Ab binder: small molecules binding HIV-1 gp120 antibody PG9. inhibition, % at 6.7 µM. hit rate 0.43% among 360,000. TR-FRET gp120-PG9 antibody binding; in the data active = inhibition above about 8.5%
# MT1-MMP act inh: inhibitors of human MT1-MMP activation | P50281 | HT1080 RFP-PRO-GFP cells, GFP/RFP ratio fluorescence, overnight; percent of plate control window, DMSO zero | GFP/RFP ratio change, % at 20 µM | hit rate 0.061% among 360,000 | AID 651647;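 active = GFP/RFP ratio change of at least 30% with cell ATP level not reduced by more than half and red fluorescence within 50% of control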
#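 Material: RFP-PRO-GFP reporter HT1080 cells. Dosing: single-point 20 µM compound, 1% DMSO. Controls: DMSO and RFP-L50D-GFP cell wells. Timing: cells overnight before dosing, compound overnight, 37 °C, 5% CO2. Measure: GFP/RFP fluorescence ratio.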
# Rev-erbA mod: Rev-erb alpha (human) modulation; Rev-erbα–FITC-DNA binding, fluorescence polarization, 90 min; hit rate 0.79% among 370,000; activity, % at 10 µM; AID 1259318; P20393;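 active = activity above about 14%, limit read from the data; passing the limit was not always enough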;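 also: 0% = DMSO wells with 35 nM protein and 100% = DMSO wells with 750 nM protein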
# Target sequence (P20393 whole entry, looked up): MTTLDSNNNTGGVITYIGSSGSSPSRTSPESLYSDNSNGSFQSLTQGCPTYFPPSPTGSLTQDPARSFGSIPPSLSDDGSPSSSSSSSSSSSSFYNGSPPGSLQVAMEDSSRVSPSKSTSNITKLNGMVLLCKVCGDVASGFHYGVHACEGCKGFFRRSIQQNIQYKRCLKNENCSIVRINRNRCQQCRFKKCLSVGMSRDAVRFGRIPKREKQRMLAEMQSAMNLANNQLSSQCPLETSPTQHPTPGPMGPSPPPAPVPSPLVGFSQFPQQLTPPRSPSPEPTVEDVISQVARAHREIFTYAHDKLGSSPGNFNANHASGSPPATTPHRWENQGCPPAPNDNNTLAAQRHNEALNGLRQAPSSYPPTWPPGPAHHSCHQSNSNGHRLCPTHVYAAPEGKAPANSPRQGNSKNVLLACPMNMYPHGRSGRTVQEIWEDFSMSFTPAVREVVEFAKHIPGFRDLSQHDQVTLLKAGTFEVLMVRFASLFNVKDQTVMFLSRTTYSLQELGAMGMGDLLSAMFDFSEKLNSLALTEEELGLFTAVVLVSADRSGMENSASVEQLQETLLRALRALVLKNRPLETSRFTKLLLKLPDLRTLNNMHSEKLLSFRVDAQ
# PG9 bind confirm: confirmation of small molecules binding HIV-1 gp120 antibody PG9 | TR-FRET PG9 antibody binding, biochemical | hit rate 90% among 1,500 | shares compounds with PG9 Ab binder | inhibition, % at 6.7 µM; in the data active = inhibition above about 9%
# PGV04 counter: PGV04 control antibody binding, counter-screen; shares compounds with PG9 Ab binder; TR-FRET PGV04 antibody-gp120 binding, biochemical; inhibition, % at 6.7 µM; hit rate 95% among 1,500; AID 651604; in the data active = inhibition above about 9.5%
# PG9 bind DR: small molecules binding HIV-1 gp120 antibody PG9; 95 tested, under 10 active; AID 651848; TR-FRET PG9 antibody-gp120 binding inhibition; shares compounds with PG9 Ab binder; IC50, µM; in the data active = IC50 below about 10 µM
# PGV04 DR counter: counter-screen for PG9 binders: binding to control antibody PGV04; hit rate 20% among 95; TR-FRET binding to control antibody PGV04; IC50, µM; AID 651937; shares compounds with PG9 Ab binder
# PG126 DR counter: counter-screen for PG9 binders: binding to control antibody PG126 | shares compounds with PG9 Ab binder | TR-FRET binding to antibody PG126, counterscreen | IC50, µM | hit rate 20% among 95
# An asterisk follows results filed as active; i = inactive; x = not tested or not shown. The list is not random: actives were taken first. Their share in the collection is about 1.9%. Rule as the data show it, unless noted: active = IC50 below about 9 µM; inactive = the rest.
SMILES,SKN-1 block,NR2E3 ag-1,NR2E3 ag-2,PG9 Ab binder,MT1-MMP act inh,Rev-erbA mod,PG9 bind confirm,PGV04 counter,others
CC1=CC(=C(C#N)C#N)C=C(C)N1CCN1CCN(C(=O)Nc2cccc(Cl)c2)CC1,7.3,11.9,-14.9,11.8*,2.5,14.6,16.9*,25.8*,
O=C1C(=O)N(Cc2cccnc2)C(c2ccc(Br)cc2)/C1=C(\O)c1ccc2c(c1)OCCO2 (stereo unspecified),0.7,15.4,-33.8,20.6*,1.0,-1.2,31.4*,37.1*,
NS(=O)(=O)c1c(Sc2ccccc2C(=O)O)ccc2ccccc12,-5.7,18.2,-106.4,14.8*,0.5,-3.5,15.0*,20.2*,
O=C(O)c1cccc(-c2ccc(/C=N/Nc3ccc([N+](=O)[O-])cc3)o2)c1,8.0,0.4,-44.9,-3.0,-75.8,5.4,x,x,
CC(=O)C1=C(C)N(Cc2ccc(Cl)cc2)C(=S)NC1c1ccc(Cl)cc1 (stereo unspecified),x,x,x,0.4,x,-1.2,x,x,
CCNC(=O)C1(C)CCCN(C(=O)c2cc(C)nn2C(C)(C)C)C1 (stereo unspecified),5.1,x,-42.9,-0.7,0.7,1.6,x,x,
Cc1ccccc1C(=O)N[C@@H](Cc1cccnc1)C(=O)N1CCC[C@H]1C(=O)NCCc1ccccc1Cl,x,x,x,0.1,x,5.7,x,x,
CCOC(=O)c1sc2nccc(N(C)C)c2c1N=CNOCc1c(F)cccc1Cl,7.1,7.7,-24.3,10.4*,-5.8,1.1,17.7*,24.7*,
Cc1ccnc(N2CCCC(C(=O)Nc3ccc(C)c(C)c3)C2)n1 (stereo unspecified),-9.7,5.3,-46.3,39.4*,-1.7,-0.5,30.8*,42.3*,
CCCCCCCCN1C(=O)[C@@H](CC(=O)N2CCN(C(=O)C3CC3)CC2)C[C@@]2(C(=O)OC)C1=C[C@H](COCc1ccccc1)O[C@@H]2C,x,x,x,x,x,2.8,x,x,
CC1CCN(CCCn2c(=S)[nH]c3c(sc4ccccc43)c2=O)CC1,-0.8,0.6,-31.9,15.2*,10.4,-3.7,9.7*,9.4*,PG9 bind DR=i;PGV04 DR counter=i;PG126 DR counter=i
COc1ccc(-c2nc3c(C)cc(Br)cn3c2CC2CCCCC2)cc1OC,-2.0,x,-24.7,13.7*,-4.5,3.3,22.4*,27.4*,
CCCCCCSc1cc(-c2nc3cc(C)ccn3c2NC2CCCCC2)ccc1OC,7.5,-0.5,-11.7,1.4,-42.3,0.7,x,x,
C=CCN1C(=O)c2n[nH]c(COC)c2C1c1ccc(C)cc1 (stereo unspecified),x,x,x,-0.3,x,1.5,x,x,
CCNC(=S)NNC(=O)c1cc(-c2cccc(OCC)c2)nc2ccccc12,5.8,0.7,-47.4,0.5,6.1,0.0,x,x,
COCCCn1c(=O)/c(=C\c2ccc(OC(F)F)c(OC)c2)s/c1=C(/C#N)C(N)=O,-14.7,6.9,-0.4,13.8*,-38.7,2.4,36.2*,38.9*,
O=C(C(=O)N1CCC(CNS(=O)(=O)c2cc(C(F)(F)F)cc(C(F)(F)F)c2)CC1)c1cccs1,x,x,x,0.8,x,0.2,x,x,
Brc1ccccc1/C=N/Nc1ccc2ccccc2n1,2.6,-1.4,-131.9,0.6,1.9,0.6,x,x,
C[C@H]1CC2C3CCC4=CC(=O)C=C[C@]4(C)[C@@]3(F)[C@@H](O)C[C@]2(C)[C@@]1(O)C(=O)COP(=O)(O)O (stereo partly specified),x,x,x,x,x,-4.2,x,x,
CC(C)(C)n1nc(-c2ccc(Cl)cc2)c2c(N)ncnc21,-4.0,-1.1,-12.1,0.8,-10.6,-6.4,x,x,
N#Cc1ccc(Cn2ccc3ccc(-c4ccc5ccn(C(=O)C6CCC6)c5c4)cc32)cc1,x,x,x,x,x,16.4,x,x,
Cc1ccc(Cn2cc(CN(C(C)(C)C)S(=O)(=O)c3ccccc3Br)nn2)cc1,x,x,x,x,x,8.0,x,x,
O=C(Nc1ccc(N2C(=O)C3CCCCC3C2=O)cc1Cl)c1cccs1 (stereo unspecified),10.0,-1.9,-23.4,18.2*,-0.6,8.3,30.1*,45.7*,
CCOC(=O)c1sc(=NC(=O)c2ccccc2Br)n(C)c1C,-5.9,3.0,-158.8,14.8*,-1.3,7.6,21.9*,44.5*,
CC1CCN(C(=O)Cn2cnc3c(cnn3C(C)(C)C)c2=O)CC1,-3.3,-3.1,-88.3,11.2*,-0.6,-0.8,7.9,10.2*,
SMILES,SKN-1 block,NR2E3 ag-1,NR2E3 ag-2,PG9 Ab binder,MT1-MMP act inh,Rev-erbA mod,PG9 bind confirm,PGV04 counter,others
Cc1ccc(NC(=O)Cn2cc(C(=O)C3CC3)c3ccccc32)cc1,7.9,-0.2,1.4,10.4*,3.1,0.6,7.8,10.8*,
O=c1cc(N2CCN(c3cccc(C(F)(F)F)c3)CC2)[nH]c(=O)n1-c1ccccc1,x,x,x,x,x,0.3,x,x,
CCCCc1c(-c2ccccc2OC)ncn1Cc1cccc(OC)c1,x,x,x,1.6,x,2.4,x,x,
Cc1cc(Cl)ccc1OC(C)c1nnc(N)s1 (stereo unspecified),-12.4,3.0,8.3,10.5*,-1.1,-0.7,6.9,9.0,
COc1ccc(NC(=O)N(C)[C@H]2C[C@H]3c4[nH]c5c(-c6ccccc6)cccc5c4CCN3C(=O)[C@H]2[C@H](C)O)cc1,x,x,x,-2.7,x,1.9,x,x,
Cc1cccc(Cl)c1NC(=S)NN,-4.7,1.7,-29.0,-2.8,4.5,2.0,x,x,
CCc1ccccc1NS(=O)(=O)c1ccc2[nH]cc(C(=O)NC3CCCC3)c(=O)c2c1,8.1,0.2,5.0,11.6*,-7.0,12.3,18.6*,19.6*,
Cc1ccc(Cn2cc(S(=O)(=O)c3ccc(Cl)cc3)c(=O)c3cc(F)ccc32)cc1,2.6,3.5,-9.3,8.7*,-2.1,0.4,12.1*,21.2*,
O=C(Nc1ccccc1)c1ccc(COc2ccccc2)cc1,10.0,1.6,-25.6,13.0*,0.8,4.1,11.9*,16.1*,
O=C1Nc2ccccc2C1Cc1ccccc1 (stereo unspecified),-7.6,1.1,-3.3,-0.9,-0.2,-7.1,x,x,

# High-throughput results (PubChem)
